From PubChem BioAssay
NRP1-CendR mod: NRP-1/CendR interaction modulation; 0.85% of 360,000 active; FAM-RPARPAR peptide binding to NRP-1, fluorescence polarization; AID 602438; inhibition, % at 25 µM;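 active = inhibition or corrected inhibition above about 18%, plus a signal ratio from 0.5 to 1.5, limit read from the data, passing the limit was not always enough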
Tn7 DDE FP: inhibitors of Tn7 peptide binding to human fibrin DD(E); inhibition, % at 8.3 µM; 0.13% of 370,000 active; P02675; FP displacement of FITC-Tn7 peptide from fibrin DD(E); 0% = median of compound wells per plate;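 active = inhibition above the mean of compounds falling within the control limits plus 3 SD of them, cut at about 14% in these data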;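 note: 0% = plate median of compound wells and 100% = 10 µM Aha-Tn7 peptide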
Target sequence (P02675 whole entry, looked up): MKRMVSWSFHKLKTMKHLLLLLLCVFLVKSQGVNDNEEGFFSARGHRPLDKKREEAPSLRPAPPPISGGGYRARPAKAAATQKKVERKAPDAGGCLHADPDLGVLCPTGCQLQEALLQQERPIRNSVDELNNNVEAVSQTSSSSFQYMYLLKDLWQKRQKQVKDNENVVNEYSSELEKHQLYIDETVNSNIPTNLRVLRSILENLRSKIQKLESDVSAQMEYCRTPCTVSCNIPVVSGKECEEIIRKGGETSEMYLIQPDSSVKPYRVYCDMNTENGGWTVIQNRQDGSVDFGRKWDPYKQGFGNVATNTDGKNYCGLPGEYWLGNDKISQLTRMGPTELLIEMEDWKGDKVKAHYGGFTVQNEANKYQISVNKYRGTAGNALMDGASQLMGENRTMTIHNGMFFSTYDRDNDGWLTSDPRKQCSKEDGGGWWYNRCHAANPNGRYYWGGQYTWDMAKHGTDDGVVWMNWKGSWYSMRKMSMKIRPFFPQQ
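Assay system: Human clot-derived fibrin DD(E) complex | Buffer or medium: Tris/NaCl/CaCl2 buffer, pH 7.8 | Repeats: One replicate per compound | Benchmarks: Aha-Tn7 high control | Measure: % inhibition scaled between sample-field median and high-control FP | Schedule: 10 min plus 3 h, room temperature | Signal: Fluorescence polarization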
aDG glyco up: increases alpha dystroglycan glycosylation | Pro5-aDG cells, alpha-DG glycosylation AlphaScreen (IIH6); 0% Pro5, 100% B10-LARGE cell signal | activation, % at 10 µM | 0.22% of 360,000 active | AID 624168;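 active = activation of at least 8% versus controls, or a plate z-score of at least 8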;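 note: Pro5 are CHO cells carrying HIG-tagged alpha-DG that lacks glycosylation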
Tn6 DDE FP: disrupts Tn6 cyclic peptide binding to fibrin D-Dimer-E complex | P02675 | Fibrin DD(E) TRITC-Tn6 fluorescence polarization displacement | inhibition, % at 8.3 µM | 0.21% of 370,000 active | AID 720509;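 active = inhibition above a per-campaign cutoff: mean of compounds within control limits plus 3 SD, cut at about 15% in these data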;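 note: 0% = median of all compound wells on the plate and 100% = blocking peptide control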
Numbers without * were called inactive; / = not tested or not shown. Hits are enriched below; roughly 1.3% of the tested compounds scored in any of these assays.

SMILES	NRP1-CendR mod	Tn7 DDE FP	aDG glyco up	Tn6 DDE FP
COCCNC(=O)c1onc(CSc2ccccc2F)c1C(=O)O	-2	-7	0	-1
CCOC(=O)C(=CNc1cccc(C)c1C)C(=O)OCC	-10	4	0	-2
O=C(NCCN1CCc2ccccc2C1)Nc1ccc([N+](=O)[O-])cc1	0	15*	0	-3
CCN1CCN(CC(=O)Nc2cccc(C)c2C)C(=O)C1=O	21*	2	0	4
O=C(NCCOC(=O)c1ccccc1)c1ccccc1	22*	2	0	4
C[C@@H]1CN([C@@H](C)CO)C(=O)c2cccc(NS(C)(=O)=O)c2O[C@H]1CN(C)Cc1ccc(C(=O)O)cc1	26*	5	0	2
Cc1csc(SC(C)C(=O)NCc2ccc3c(c2)OCO3)n1 (configuration not stated)	26*	-1	0	-7
Cc1cc(N)c(C)c([N+](=O)[O-])c1C	31*	4	0	-2
COc1ccc([C@H]2/C=C\CN(S(C)(=O)=O)[C@@H](C)C(=O)N2Cc2ccc(F)cc2)cc1	22*	-2	0	-4
Cc1ccc(S(=O)(=O)N2CCC(=O)N(C(COCc3cccc(C(F)(F)F)c3)C(C)C)CC2)cc1 (configuration not stated)	23*	/	0	/
O=c1[nH]c2c(s1)C=Nc1ccccc1N2	134	30*	0	7
Cc1ccc(N2C3=C(C(=O)CC(C)(C)C3)C(c3cn(C)nc3C)C3=C2CC(C)(C)CC3=O)cc1	81	-4	0	0
COc1ccc(-n2c(CSc3ccc(Cl)cc3)n[nH]c2=S)cc1	/	-3	/	-1
CCCNC(=O)C(Cc1ccccc1)NC(=O)c1ccc(C(C)(C)C)cc1 (configuration not stated)	26*	11	0	7
Cc1c(OC(C)C(=O)NCc2ccccn2)ccc2c3c(c(=O)oc12)CCC3 (configuration not stated)	23*	0	0	1
COc1ccc(C(=O)C[C@@H]2OC[C@H](Cc3ccccc3)N2S(=O)(=O)c2ccc(C)cc2)cc1OC	-1	11	0	2
COc1ccccc1CN1CCNC(=O)C1CC(=O)NCCC1=CCCCC1 (configuration not stated)	-6	1	1	2
CC(=O)c1ccc2noc(-c3ccc(F)cc3)c2c1	37*	8	0	5
CCCCCCCCCCCCN1[C@@H](CC(=O)OC)c2cc(F)ccc2S1(=O)=O	26*	-2	0	-5
O=C(Nc1ccc(F)cc1)C(CCc1ccccc1)N1CCN(c2ccncc2)CC1 (configuration not stated)	13	0	0	11
N#Cc1cccc(NC(=O)CSc2nnc(-c3n[nH]c4ccccc34)o2)c1	0	-1	0	-7
CCN(CCn1cccn1)C(=O)CCc1nnc(Cc2c[nH]c3ccccc23)o1	21*	1	0	-7
C#CCN1C(=O)[C@]2(OC[C@@H]3Cc4ccccc4[C@@H]3C=C2C)c2ccccc21	/	1	/	-5
COc1cccc(C(=O)NC2CCN(CC(=O)NCc3ccccc3OC)CC2)c1	34*	0	0	0
CCOc1ccccc1CN1CCNC(=O)C1CC(=O)NCCC1=CCCCC1 (configuration not stated)	45*	1	0	-7
SMILES	NRP1-CendR mod	Tn7 DDE FP	aDG glyco up	Tn6 DDE FP
OCCNc1ncnc2ccc(Br)cc12	44*	0	0	-1
Cc1[nH][nH]c(=O)c1N=Nc1ccccc1Cl	-13	2	0	1
O=C(Nc1nnc(CCN2CCOCC2)s1)C1CCCCC1	37*	1	0	4
COc1ccc(CCNC(=O)COC(=O)/C=C/c2cc(OC)ccc2OC)cc1	10	3	0	-1
CC(C)(C)OC(=O)C[C@H]1C/C=C\C[C@@H](CC(=O)NCCO)C(=O)NC[C@@H](c2ccccc2)OC1=O	20*	2	0	8
CCOCCCNC(=O)C1CCN(S(=O)(=O)c2cc3c(cc2Br)CCN3C(=O)CC)CC1	/	-2	/	-1
CC(=O)N1N=C(c2c(-c3ccccc3)c3cc(Br)ccc3[nH]c2=O)CC1c1ccco1 (configuration not stated)	24*	0	0	1
CCCCCCC[C@H](N)[C@H](O)C(=O)N(C)[C@@H](CCS(C)=O)C(=O)N[C@@H](Cc1ccc(O)cc1)C(=O)O (some centres not stated)	/	5	/	4
CCCCc1c(-c2ccccc2OC)ncn1Cc1ccc(-c2ccccc2)cc1	10	2	1	-14
CC(=O)CSc1nnc(-c2ccc(S(=O)(=O)N3CCCC3)cc2)n1C	25*	2	0	8
CNC(=O)CSc1nnc(-c2ccco2)n1-c1cc(C)ccc1C	9	1	0	8
O=C(NCCOC(=O)c1ccc(C(=O)OCCNC(=O)c2ccccc2)o1)c1ccccc1	-5	1	0	6
C[n+]1c(-c2ccccc2)cc2c(=Cc3ccc([N+](=O)[O-])cc3)c3ccccc3n21	-6	0	-1	-1
